Test results taken from ChEMBL document CHEMBL1144782, “Isoindolo[2,1-a]quinoxaline derivatives, novel potent antitumor agents with dual inhibition of tubulin polymerization and topoisomerase I” (2008).
Where “and” joins values, the source holds several entries; their conditions need not be identical. Equal values may be shown once.

What was measured:
MCF7 [1] = experiment: Resistance index, Ratio of GI50 for human multidrug-resistant MCF7 cells to GI50 for human MCF7 cells; format: functional
Summary of the method: (§1)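 Growth inhibition by MTT after 72 h incubation. Resistant sublines: LoVoDoxo and MCF-7 MDR were kept in 0.1 µg/mL doxorubicin; CEMVbl-100 was selected against vinblastine. GI50 given as mean ± SEM of three independent experiments. Resistance index is resistant-line GI50 over parental GI50.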

NCI-H460 = experiment: Cell viability against human NCI-H460 cells at 10 uM; format: functional
U-251 = experiment: Antitumor activity against human U251 cells; format: functional
Summary of the method: (§2)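 NCI 60-cell-line screen. Parameters were GI50 (50% net growth inhibition), TGI and LC50, each reported as –log molar concentration. Where an effect was not reached within the tested range, the highest tested concentration was used in the calculation.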

OVCAR-3 = experiment: Antitumor activity against human OVCAR-3 cells; format: functional
Summary of the method: (§3)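 Run by the NCI in its in vitro disease-oriented screen of about 60 human tumour cell lines. For each line it reports pGI50 (50% net growth inhibition), pTGI (total growth inhibition) and pLC50 (50% net cell death), each as –log molar concentration. Where an effect was not reached within the tested range, the highest tested concentration was used.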

RXF 393 = experiment: Antitumor activity against human RXF393 cells; format: functional; summary of the method: as §3
NCI/ADR-RES = experiment: Antitumor activity against human NCI/ADR-RES cells; format: functional; summary of the method: as §3
DU-145 = experiment: Antitumor activity against human DU145 cells; format: functional; summary of the method: as §3
NCI-H23 = experiment: Antitumor activity against human NCI-H23 cells; format: functional; summary of the method: as §3
SK-MEL-28 = experiment: Antitumor activity against human SKMEL28 cells; format: functional; summary of the method: as §3
ACHN = experiment: Antitumor activity against human ACHN cells; format: functional; summary of the method: as §3
SN12C = experiment: Antitumor activity against human SN12C cells; format: functional; summary of the method: as §3
SK-MEL-2 = experiment: Antitumor activity against human SKMEL2 cells; format: functional; summary of the method: as §3
HOP-92 = experiment: Antitumor activity against human HOP92 cells; format: functional; summary of the method: as §3
SF-268 [2] = experiment: Antitumor activity against human SF268 cells; format: functional; summary of the method: as §3
T47D = experiment: Antitumor activity against human T47D cells; format: functional; summary of the method: as §2
CAKI-1 = experiment: Antitumor activity against human CAKI1 cells; format: functional; summary of the method: as §3
Hs-578T = experiment: Antitumor activity against human HS578T cells; format: functional; summary of the method: as §3
NCI-H522 = experiment: Antitumor activity against human NCI-H522 cells; format: functional; summary of the method: as §3
MOLT-4 = experiment: Antitumor activity against human MOLT4 cells; format: functional; summary of the method: as §3
RPMI-8226 = experiment: Antitumor activity against human RPMI8226 cells; format: functional; summary of the method: as §3
HT-29 = experiment: Antitumor activity against human HT29 cells; format: functional; summary of the method: as §3
A498 = experiment: Antitumor activity against human A498 cells; format: functional; summary of the method: as §3
SK-OV-3 = experiment: Antitumor activity against human SKOV3 cells; format: functional; summary of the method: as §3
MCF7 [3] = experiment: Growth inhibition of human multidrug-resistant MCF7 cells after 72 hrs by MTT assay; format: functional; settings: MCF7, 72 h; summary of the method: as §1
TK-10 = experiment: Antitumor activity against human TK10 cells; format: functional; summary of the method: as §2
HCT-15 = experiment: Antitumor activity against human HCT15 cells; format: functional; summary of the method: as §3
MCF7 [4] = experiment: Growth inhibition of human MCF7 cells after 72 hrs by MTT assay; format: functional; settings: MCF7, 72 h; summary of the method: as §1
Malme-3M = experiment: Antitumor activity against human MALME3M cells; format: functional; summary of the method: as §3
M14 = experiment: Antitumor activity against human M14 cells; format: functional; summary of the method: as §3
COLO 205 = experiment: Antitumor activity against human COLO205 cells; format: functional; summary of the method: as §3
SF-295 = experiment: Antitumor activity against human SF295 cells; format: functional; summary of the method: as §3
UACC-62 = experiment: Antitumor activity against human UACC62 cells; format: functional; summary of the method: as §2
OVCAR-8 = experiment: Antitumor activity against human OVCAR8 cells; format: functional; summary of the method: as §3
HOP-62 = experiment: Antitumor activity against human HOP62 cells; format: functional; summary of the method: as §3
CCRF-CEM = experiment: Growth inhibition of human CEM cells after 72 hrs by MTT assay; format: functional; summary of the method: as §1
MDA-MB-435 = experiment: Antitumor activity against human MDA-MB-435 cells; format: functional; summary of the method: as §3
SF-268 [5] = experiment: Cell viability against human SF268 cells at 10 uM; format: functional
Tubulin (Sus scrofa) = Tubulin (Sus scrofa) (UniProt P02554+P02550); experiment: Inhibition of pig brain tubulin polymerization
SW-620 = experiment: Antitumor activity against human SW620 cells; format: functional; summary of the method: as §2
[6] = Antitumor activity against human NCI-H322 cells; format: functional; summary of the method: as §3
PC-3 = experiment: Antitumor activity against human PC3 cells; format: functional; summary of the method: as §3
[7] = read-out: Log LC50 (the source's name) (converted)

Chain of Tubulin (Sus scrofa) (P02550 whole entry, looked up): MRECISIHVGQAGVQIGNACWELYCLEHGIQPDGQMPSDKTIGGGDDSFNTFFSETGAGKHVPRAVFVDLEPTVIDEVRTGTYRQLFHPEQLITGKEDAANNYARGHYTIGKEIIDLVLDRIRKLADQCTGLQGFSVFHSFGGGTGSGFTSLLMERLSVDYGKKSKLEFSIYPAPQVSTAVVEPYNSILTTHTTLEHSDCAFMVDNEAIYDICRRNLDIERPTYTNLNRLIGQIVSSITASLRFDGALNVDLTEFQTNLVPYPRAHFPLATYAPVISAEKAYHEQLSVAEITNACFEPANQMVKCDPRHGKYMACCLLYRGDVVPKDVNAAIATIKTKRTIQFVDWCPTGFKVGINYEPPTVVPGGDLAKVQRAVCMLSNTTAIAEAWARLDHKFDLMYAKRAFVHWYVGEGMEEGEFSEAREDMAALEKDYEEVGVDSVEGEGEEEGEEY
Chain of Tubulin (Sus scrofa) (P02554 whole entry, looked up): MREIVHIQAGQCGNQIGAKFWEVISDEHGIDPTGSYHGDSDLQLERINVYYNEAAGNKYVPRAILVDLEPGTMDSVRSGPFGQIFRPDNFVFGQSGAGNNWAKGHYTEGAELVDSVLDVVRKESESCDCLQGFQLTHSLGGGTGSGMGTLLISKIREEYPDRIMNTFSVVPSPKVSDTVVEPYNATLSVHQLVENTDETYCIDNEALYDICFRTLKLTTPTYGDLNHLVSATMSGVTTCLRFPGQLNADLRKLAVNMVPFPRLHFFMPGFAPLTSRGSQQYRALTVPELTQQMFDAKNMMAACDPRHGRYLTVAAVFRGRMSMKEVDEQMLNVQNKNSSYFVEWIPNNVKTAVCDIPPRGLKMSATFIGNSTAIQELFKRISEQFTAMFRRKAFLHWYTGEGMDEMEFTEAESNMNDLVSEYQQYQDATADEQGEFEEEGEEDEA

Cc1cccc2c1[nH]c(=O)c1c3ccccc3cn21
RatioGI50 (MCF7 [1]): 2.2
Activity (NCI-H460): 2%
GI50 (U-251): 6.61 µM
CC50 (U-251; [7]): 45.7 µM
TGI (U-251; read-out: pTGI (converted)): 19.5 µM
GI50 (OVCAR-3): 4.79 µM
LC50 (50% net cell death) (OVCAR-3): > 100 µM
TGI (OVCAR-3; read-out: pTGI (converted)): 28.2 µM
GI50 (RXF 393): 9.12 µM
CC50 (RXF 393; [7]): > 100 µM
TGI (RXF 393; read-out: pTGI (converted)): 38 µM
GI50 (NCI/ADR-RES): 12 µM
LC50 (NCI/ADR-RES): > 100 µM
TGI (NCI/ADR-RES; read-out: pTGI (converted)): 34.7 µM
GI50 (DU-145): 5.25 µM and 17.4 µM
CC50 (DU-145; Homo sapiens, DU-145, read-out: Log LC50 (the source's name) (converted)): 41.7 µM
GI50 (NCI-H23): 17.4 µM
LC50 (50% net cell kill) (NCI-H23): 87.1 µM
TGI (NCI-H23; read-out: pTGI (converted)): 38.9 µM
GI50 (SK-MEL-28): 6.92 µM
CC50 (SK-MEL-28; [7]): > 100 µM
TGI (SK-MEL-28; read-out: pTGI (converted)): > 100 µM
GI50 (ACHN): 4.07 µM
LC50 (50% net cell kill) (ACHN): > 100 µM
TGI (ACHN; read-out: pTGI (converted)): 22.4 µM
GI50 (SN12C): 1.82 µM
LC50 (SN12C): > 100 µM
TGI (SN12C; read-out: pTGI (converted)): 19.1 µM
GI50 (SK-MEL-2): 14.5 µM
LC50 (SK-MEL-2): > 100 µM
TGI (SK-MEL-2; read-out: pTGI (converted)): > 100 µM
GI50 (HOP-92): 3.98 µM
LC50 (HOP-92): > 100 µM
TGI (HOP-92; read-out: pTGI (converted)): 32.4 µM
GI50 (SF-268 [2]): 3.02 µM
CC50 (SF-268 [2]; [7]): 75.9 µM
TGI (SF-268 [2]; read-out: pTGI (converted)): 8.51 µM
GI50 (T47D): 11.5 µM
LC50 (T47D): > 100 µM
TGI (T47D; read-out: pTGI (converted)): 49 µM
GI50 (CAKI-1): 2.19 µM
LC50 (CAKI-1): > 100 µM
TGI (CAKI-1; read-out: pTGI (converted)): 8.71 µM
GI50 (Hs-578T): 21.9 µM
CC50 (Hs-578T; [7]): > 100 µM
TGI (Hs-578T; read-out: pTGI (converted)): 64.6 µM
GI50 (NCI-H522): 6.46 µM
CC50 (NCI-H522; [7]): > 100 µM
TGI (NCI-H522; read-out: pTGI (converted)): 64.6 µM
GI50 (MOLT-4): 1.82 µM
LC50 (MOLT-4): 20.9 µM
TGI (MOLT-4; read-out: pTGI (converted)): 5.62 µM
GI50 (RPMI-8226): 2 µM
CC50 (RPMI-8226; [7]): 60.3 µM
TGI (RPMI-8226; read-out: pTGI (converted)): 7.08 µM
GI50 (HT-29): 2.19 µM
LC50 (HT-29): 36.3 µM
TGI (HT-29; read-out: pTGI (converted)): 13.2 µM
GI50 (A498): 16.2 µM
CC50 (A498; [7]): > 100 µM
TGI (A498; read-out: pTGI (converted)): 41.7 µM
GI50 (SK-OV-3): 27.5 µM
LC50 (50% net cell kill) (SK-OV-3): > 100 µM
TGI (SK-OV-3; read-out: pTGI (converted)): > 100 µM
GI50 (MCF7 [3]): 8.1 µM
GI50 (TK-10): 26.9 µM
CC50 (TK-10; [7]): > 100 µM
TGI (TK-10; read-out: pTGI (converted)): 87.1 µM
GI50 (HCT-15): 5.25 µM
CC50 (HCT-15; [7]): > 100 µM
TGI (HCT-15; read-out: pTGI (converted)): 31.6 µM
GI50 (MCF7 [4]): 3.7 µM
GI50 (Malme-3M): 8.32 µM
CC50 (Malme-3M; [7]): 67.6 µM
TGI (Malme-3M; read-out: pTGI (converted)): 24.5 µM
GI50 (M14): 12.6 µM
CC50 (M14; [7]): 77.6 µM
TGI (M14; read-out: pTGI (converted)): 30.9 µM
GI50 (COLO 205): 7.41 µM
LC50 (COLO 205): > 100 µM
TGI (COLO 205; read-out: pTGI (converted)): 34.7 µM
GI50 (SF-295): 2.63 µM
CC50 (SF-295; [7]): > 100 µM
TGI (SF-295; read-out: pTGI (converted)): 25.1 µM
GI50 (UACC-62): 6.92 µM
LC50 (UACC-62): 95.5 µM
TGI (UACC-62; read-out: pTGI (converted)): 28.2 µM
GI50 (OVCAR-8): 3.55 µM
LC50 (50% net cell death) (OVCAR-8): > 100 µM
TGI (OVCAR-8; read-out: pTGI (converted)): > 100 µM
GI50 (HOP-62): 3.55 µM
LC50 (50% net cell death) (HOP-62): 51.3 µM
TGI (HOP-62; read-out: pTGI (converted)): 15.1 µM
GI50 (CCRF-CEM): 2.9 µM
GI50 (MDA-MB-435): 3.16 µM
LC50 (50% net cell death) (MDA-MB-435): 95.5 µM
TGI (MDA-MB-435; read-out: pTGI (converted)): 11.5 µM
Activity (SF-268 [5]): 55%
Activity (Tubulin (Sus scrofa)): > 10 µM
GI50 (SW-620): 5.75 µM
CC50 (SW-620; [7]): 42.7 µM
TGI (SW-620; read-out: pTGI (converted)): 17.8 µM
GI50 [6]: 13.5 µM
LC50 (50% net cell death) [6]: > 100 µM
TGI ([6]; read-out: pTGI (converted)): 45.7 µM
GI50 (PC-3): 3.89 µM
LC50 (50% net cell death) (PC-3): > 100 µM
TGI (PC-3; read-out: pTGI (converted)): 44.7 µM
